The source made the active and inactive calls. No cut-off for these calls is given here.
Key:
[1] = tested on: Bordetella bronchiseptica; experiment: Antimicrobial activity against Bordetella bronchiseptica ATCC 4617 at 25 ug/ml by agar diffusion method; type: functional; details: for zone of inhibition at 25 µg/mL: read-out: DIZ
Outline: (§1)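 Agar diffusion on Mueller-Hinton agar. Bacterial strains came from the NODCAR Microbiology laboratory culture collection. Ampicillin was the reference standard.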

Escherichia coli = experiment: Antimicrobial activity against Escherichia coli ATCC 14169 at 25 ug/ml by agar diffusion method; type: functional; details: for zone of inhibition at 25 µg/mL: read-out: DIZ; outline: as §1
Bacillus pumilus = experiment: Antimicrobial activity against Bacillus pumilus ATCC 14884 at 25 ug/ml by agar diffusion method; type: functional; details: for zone of inhibition at 25 µg/mL: read-out: DIZ; outline: as §1
Bacillus subtilis = experiment: Antimicrobial activity against Bacillus subtilis ATCC 6633 at 25 ug/ml by agar diffusion method; type: functional; details: for zone of inhibition at 25 µg/mL: read-out: DIZ; outline: as §1
Staphylococcus aureus = experiment: Antimicrobial activity against Staphylococcus aureus ATCC 29737 at 25 ug/ml by agar diffusion method; type: functional; details: for zone of inhibition at 25 µg/mL: read-out: DIZ; outline: as §1
[2] = tested on: Staphylococcus epidermidis; experiment: Antimicrobial activity against Staphylococcus epidermidis ATCC 12228 at 25 ug/ml by agar diffusion method; type: functional; details: for zone of inhibition at 25 µg/mL: read-out: DIZ; outline: as §1
Candida albicans = experiment: Antifungal activity against Candida albicans ATCC 10231 at 25 ug/ml by agar diffusion method; type: functional; details: for zone of inhibition at 25 µg/mL: read-out: DIZ
Outline: (§2)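 Agar diffusion on Sabouraud's agar. Fungal strains came from the NODCAR Microbiology laboratory culture collection. Mycostatine was the reference standard.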

Saccharomyces cerevisiae = experiment: Antifungal activity against Saccharomyces cerevisiae ATCC 9080 at 25 ug/ml by agar diffusion method; type: functional; details: for zone of inhibition at 25 µg/mL: read-out: DIZ; outline: as §2
MCF7 = experiment: Cytotoxicity against human MCF7 cells; type: functional, cell-based
Outline: (§3)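 Human tumour lines were MCF-7 (breast adenocarcinoma) and HCT (described as lung carcinoma). Cytotoxicity was read by a cell viability assay, with IC50 derived from it.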

Cancer cell lines = experiment: Cytotoxicity against human Lung cancer cells; type: functional, cell-based; outline: as §3

CCOC(=O)C1=C(N)Oc2cc(N(CC)CC)ccc2C1c1ccc(F)cc1 (stereo unspecified)
diameter of the inhibition zone (DIZ) [1]: inactive
diameter of the inhibition zone (DIZ) (Escherichia coli): inactive
diameter of the inhibition zone (DIZ) (Bacillus pumilus): inactive
diameter of the inhibition zone (DIZ) (Bacillus subtilis): inactive
zone of inhibition at 25 µg/mL (Staphylococcus aureus): 14 mm
zone of inhibition at 25 µg/mL [2]: 14 mm
diameter of the inhibition zone (DIZ) (Candida albicans): inactive
diameter of the inhibition zone (DIZ) (Saccharomyces cerevisiae): inactive

CCN(CC)c1ccc2c(c1)Oc1ncnc(N)c1C2c1ccc(Cl)cc1 (stereo unspecified)
zone of inhibition at 25 µg/mL [1]: 21 mm
zone of inhibition at 25 µg/mL (Escherichia coli): 20 mm
zone of inhibition at 25 µg/mL (Bacillus pumilus): 25 mm
zone of inhibition at 25 µg/mL (Bacillus subtilis): 21 mm
zone of inhibition at 25 µg/mL (Staphylococcus aureus): 25 mm
zone of inhibition at 25 µg/mL [2]: 24 mm
zone of inhibition at 25 µg/mL (Candida albicans): 15 mm
zone of inhibition at 25 µg/mL (Saccharomyces cerevisiae): 20 mm

CC1(C)S[C@@H]2[C@H](NC(=O)[C@H](N)c3ccccc3)C(=O)N2[C@H]1C(=O)O [AMPICILLIN]
zone of inhibition at 25 µg/mL [1]: 24 mm
zone of inhibition at 25 µg/mL (Escherichia coli): 25 mm
zone of inhibition at 25 µg/mL (Bacillus pumilus): 20 mm
zone of inhibition at 25 µg/mL (Bacillus subtilis): 25 mm
zone of inhibition at 25 µg/mL (Staphylococcus aureus): 26 mm
zone of inhibition at 25 µg/mL [2]: 25 mm

CCN(CC)c1ccc2c(c1)Oc1ncn(C)c(=N)c1C2c1ccc(Cl)cc1 (stereo unspecified)
zone of inhibition at 25 µg/mL [1]: 20 mm
zone of inhibition at 25 µg/mL (Escherichia coli): 21 mm
zone of inhibition at 25 µg/mL (Bacillus pumilus): 25 mm
zone of inhibition at 25 µg/mL (Bacillus subtilis): 21 mm
zone of inhibition at 25 µg/mL (Staphylococcus aureus): 24 mm
zone of inhibition at 25 µg/mL [2]: 25 mm
zone of inhibition at 25 µg/mL (Candida albicans): 14 mm
zone of inhibition at 25 µg/mL (Saccharomyces cerevisiae): 20 mm

CCN(CC)c1ccc2c(c1)OC(/N=C/N)=C(C#N)C2c1ccc(Cl)cc1 (stereo unspecified)
diameter of the inhibition zone (DIZ) [1]: inactive
diameter of the inhibition zone (DIZ) (Escherichia coli): inactive
diameter of the inhibition zone (DIZ) (Bacillus pumilus): inactive
diameter of the inhibition zone (DIZ) (Bacillus subtilis): inactive
diameter of the inhibition zone (DIZ) (Staphylococcus aureus): inactive
diameter of the inhibition zone (DIZ) [2]: inactive
diameter of the inhibition zone (DIZ) (Candida albicans): inactive
diameter of the inhibition zone (DIZ) (Saccharomyces cerevisiae): inactive

NYSTATIN
inhibition zone (IZ) (Saccharomyces cerevisiae): 24 mm

CCN(CC)c1ccc2c(c1)Oc1ncn(N)c(=N)c1C2c1ccc(Cl)cc1 (stereo unspecified)
zone of inhibition at 25 µg/mL [1]: 22 mm
zone of inhibition at 25 µg/mL (Escherichia coli): 17 mm
zone of inhibition at 25 µg/mL (Bacillus pumilus): 27 mm
zone of inhibition at 25 µg/mL (Bacillus subtilis): 17 mm
zone of inhibition at 25 µg/mL (Staphylococcus aureus): 26 mm
zone of inhibition at 25 µg/mL [2]: 24 mm
zone of inhibition at 25 µg/mL (Candida albicans): 16 mm
zone of inhibition at 25 µg/mL (Saccharomyces cerevisiae): 24 mm

CCN(CC)c1ccc2c(c1)OC(/N=C/N(C)C)=C(C#N)C2c1ccc(Cl)cc1 (stereo unspecified)
diameter of the inhibition zone (DIZ) [1]: inactive
diameter of the inhibition zone (DIZ) (Escherichia coli): inactive
diameter of the inhibition zone (DIZ) (Bacillus pumilus): inactive
diameter of the inhibition zone (DIZ) (Bacillus subtilis): inactive
diameter of the inhibition zone (DIZ) (Staphylococcus aureus): inactive
diameter of the inhibition zone (DIZ) [2]: inactive
diameter of the inhibition zone (DIZ) (Candida albicans): inactive
diameter of the inhibition zone (DIZ) (Saccharomyces cerevisiae): inactive

CCN(CC)c1ccc2c(c1)OC(N(C(C)=O)C(C)=O)=C(C#N)C2c1ccc(Cl)cc1 (stereo unspecified)
diameter of the inhibition zone (DIZ) [1]: inactive
diameter of the inhibition zone (DIZ) (Escherichia coli): inactive
diameter of the inhibition zone (DIZ) (Bacillus pumilus): inactive
diameter of the inhibition zone (DIZ) (Bacillus subtilis): inactive
diameter of the inhibition zone (DIZ) (Staphylococcus aureus): inactive
diameter of the inhibition zone (DIZ) [2]: inactive
diameter of the inhibition zone (DIZ) (Candida albicans): inactive
diameter of the inhibition zone (DIZ) (Saccharomyces cerevisiae): inactive

CCN(CC)c1ccc2c(c1)OC(N)=C(C#N)C2c1ccc(F)cc1 (stereo unspecified)
diameter of the inhibition zone (DIZ) [1]: inactive
diameter of the inhibition zone (DIZ) (Escherichia coli): inactive
diameter of the inhibition zone (DIZ) (Bacillus pumilus): inactive
diameter of the inhibition zone (DIZ) (Bacillus subtilis): inactive
diameter of the inhibition zone (DIZ) (Staphylococcus aureus): inactive
diameter of the inhibition zone (DIZ) [2]: inactive
diameter of the inhibition zone (DIZ) (Candida albicans): inactive
diameter of the inhibition zone (DIZ) (Saccharomyces cerevisiae): inactive
Activity (MCF7): Not toxic
Activity (Cancer cell lines): Not toxic

CCO/C=N/C1=C(C#N)C(c2ccc(Br)cc2)c2ccc(N(CC)CC)cc2O1 (stereo unspecified)
diameter of the inhibition zone (DIZ) [1]: inactive
diameter of the inhibition zone (DIZ) (Escherichia coli): inactive
diameter of the inhibition zone (DIZ) (Bacillus pumilus): inactive
diameter of the inhibition zone (DIZ) (Bacillus subtilis): inactive
diameter of the inhibition zone (DIZ) (Staphylococcus aureus): inactive
diameter of the inhibition zone (DIZ) [2]: inactive
diameter of the inhibition zone (DIZ) (Candida albicans): inactive
diameter of the inhibition zone (DIZ) (Saccharomyces cerevisiae): inactive

CCN(CC)c1ccc2c(c1)OC(N)=C(C#N)C2c1ccc(Br)cc1 (stereo unspecified)
diameter of the inhibition zone (DIZ) [1]: inactive
diameter of the inhibition zone (DIZ) (Escherichia coli): inactive
diameter of the inhibition zone (DIZ) (Bacillus pumilus): inactive
diameter of the inhibition zone (DIZ) (Bacillus subtilis): inactive
diameter of the inhibition zone (DIZ) (Staphylococcus aureus): inactive
diameter of the inhibition zone (DIZ) [2]: inactive
diameter of the inhibition zone (DIZ) (Candida albicans): inactive
diameter of the inhibition zone (DIZ) (Saccharomyces cerevisiae): inactive

CCN(CC)c1ccc2c(c1)Oc1nc(C)[nH]c(=O)c1C2c1ccc(Cl)cc1 (stereo unspecified)
diameter of the inhibition zone (DIZ) [1]: inactive
diameter of the inhibition zone (DIZ) (Escherichia coli): inactive
diameter of the inhibition zone (DIZ) (Bacillus pumilus): inactive
diameter of the inhibition zone (DIZ) (Bacillus subtilis): inactive
diameter of the inhibition zone (DIZ) (Staphylococcus aureus): inactive
diameter of the inhibition zone (DIZ) [2]: inactive
diameter of the inhibition zone (DIZ) (Candida albicans): inactive
diameter of the inhibition zone (DIZ) (Saccharomyces cerevisiae): inactive

CCN(CC)c1ccc2c(-c3ccc(F)cc3)c(C#N)c(=O)oc2c1
diameter of the inhibition zone (DIZ) [1]: inactive
diameter of the inhibition zone (DIZ) (Escherichia coli): inactive
diameter of the inhibition zone (DIZ) (Bacillus pumilus): inactive
diameter of the inhibition zone (DIZ) (Bacillus subtilis): inactive
zone of inhibition at 25 µg/mL (Staphylococcus aureus): 13 mm
zone of inhibition at 25 µg/mL [2]: 14 mm
diameter of the inhibition zone (DIZ) (Candida albicans): inactive
diameter of the inhibition zone (DIZ) (Saccharomyces cerevisiae): inactive

CCN(CC)c1ccc2c(c1)OC(N)=C(C#N)C2c1ccc(Cl)cc1 (stereo unspecified)
diameter of the inhibition zone (DIZ) [1]: inactive
diameter of the inhibition zone (DIZ) (Escherichia coli): inactive
diameter of the inhibition zone (DIZ) (Bacillus pumilus): inactive
diameter of the inhibition zone (DIZ) (Bacillus subtilis): inactive
zone of inhibition at 25 µg/mL (Staphylococcus aureus): 14 mm
zone of inhibition at 25 µg/mL [2]: 15 mm
diameter of the inhibition zone (DIZ) (Candida albicans): inactive
diameter of the inhibition zone (DIZ) (Saccharomyces cerevisiae): inactive

CCOC(=O)C1=C(N)Oc2cc(N(CC)CC)ccc2C1c1ccc(Cl)cc1 (stereo unspecified)
diameter of the inhibition zone (DIZ) [1]: inactive
diameter of the inhibition zone (DIZ) (Escherichia coli): inactive
diameter of the inhibition zone (DIZ) (Bacillus pumilus): inactive
diameter of the inhibition zone (DIZ) (Bacillus subtilis): inactive
diameter of the inhibition zone (DIZ) (Staphylococcus aureus): inactive
diameter of the inhibition zone (DIZ) [2]: inactive
diameter of the inhibition zone (DIZ) (Candida albicans): inactive
diameter of the inhibition zone (DIZ) (Saccharomyces cerevisiae): inactive

CCN(CC)c1ccc2c(c1)OC(/N=C/c1ccccc1)=C(C#N)C2c1ccc(Cl)cc1 (stereo unspecified)
diameter of the inhibition zone (DIZ) [1]: inactive
diameter of the inhibition zone (DIZ) (Escherichia coli): inactive
diameter of the inhibition zone (DIZ) (Bacillus pumilus): inactive
diameter of the inhibition zone (DIZ) (Bacillus subtilis): inactive
diameter of the inhibition zone (DIZ) (Staphylococcus aureus): inactive
diameter of the inhibition zone (DIZ) [2]: inactive
diameter of the inhibition zone (DIZ) (Candida albicans): inactive
diameter of the inhibition zone (DIZ) (Saccharomyces cerevisiae): inactive

CCN(CC)c1ccc2c(-c3ccc(Br)cc3)c(C#N)c(=O)oc2c1
diameter of the inhibition zone (DIZ) [1]: inactive
diameter of the inhibition zone (DIZ) (Escherichia coli): inactive
diameter of the inhibition zone (DIZ) (Bacillus pumilus): inactive
diameter of the inhibition zone (DIZ) (Bacillus subtilis): inactive
diameter of the inhibition zone (DIZ) (Staphylococcus aureus): inactive
diameter of the inhibition zone (DIZ) [2]: inactive
diameter of the inhibition zone (DIZ) (Candida albicans): inactive
diameter of the inhibition zone (DIZ) (Saccharomyces cerevisiae): inactive

CCN(CC)c1ccc2c(c1)Oc1ncn(N)c(=N)c1C2c1ccc(Br)cc1 (stereo unspecified)
zone of inhibition at 25 µg/mL [1]: 21 mm
zone of inhibition at 25 µg/mL (Escherichia coli): 16 mm
zone of inhibition at 25 µg/mL (Bacillus pumilus): 25 mm
zone of inhibition at 25 µg/mL (Bacillus subtilis): 15 mm
zone of inhibition at 25 µg/mL (Staphylococcus aureus): 24 mm
zone of inhibition at 25 µg/mL [2]: 22 mm
zone of inhibition at 25 µg/mL (Candida albicans): 15 mm
zone of inhibition at 25 µg/mL (Saccharomyces cerevisiae): 22 mm

CCO/C=N/C1=C(C#N)C(c2ccc(Cl)cc2)c2ccc(N(CC)CC)cc2O1 (stereo unspecified)
diameter of the inhibition zone (DIZ) [1]: inactive
diameter of the inhibition zone (DIZ) (Escherichia coli): inactive
diameter of the inhibition zone (DIZ) (Bacillus pumilus): inactive
diameter of the inhibition zone (DIZ) (Bacillus subtilis): inactive
diameter of the inhibition zone (DIZ) (Staphylococcus aureus): inactive
diameter of the inhibition zone (DIZ) [2]: inactive
diameter of the inhibition zone (DIZ) (Candida albicans): inactive
diameter of the inhibition zone (DIZ) (Saccharomyces cerevisiae): inactive

CCOC(=O)C1=C(N)Oc2cc(N(CC)CC)ccc2C1c1ccc(Br)cc1 (stereo unspecified)
diameter of the inhibition zone (DIZ) [1]: inactive
diameter of the inhibition zone (DIZ) (Escherichia coli): inactive
diameter of the inhibition zone (DIZ) (Bacillus pumilus): inactive
diameter of the inhibition zone (DIZ) (Bacillus subtilis): inactive
diameter of the inhibition zone (DIZ) (Staphylococcus aureus): inactive
diameter of the inhibition zone (DIZ) [2]: inactive
diameter of the inhibition zone (DIZ) (Candida albicans): inactive
diameter of the inhibition zone (DIZ) (Saccharomyces cerevisiae): inactive
Activity (MCF7): Not toxic
Activity (Cancer cell lines): Not toxic

CCN(CC)c1ccc2c(-c3ccc(Cl)cc3)c(C#N)c(=O)oc2c1
diameter of the inhibition zone (DIZ) [1]: inactive
diameter of the inhibition zone (DIZ) (Escherichia coli): inactive
diameter of the inhibition zone (DIZ) (Bacillus pumilus): inactive
diameter of the inhibition zone (DIZ) (Bacillus subtilis): inactive
diameter of the inhibition zone (DIZ) (Staphylococcus aureus): inactive
diameter of the inhibition zone (DIZ) [2]: inactive
diameter of the inhibition zone (DIZ) (Candida albicans): inactive
diameter of the inhibition zone (DIZ) (Saccharomyces cerevisiae): inactive
